According to ChEMBL document CHEMBL4020714, “Design, synthesis, and evaluation of curcumin derivatives as Nrf2 activators and cytoprotectors against oxidative death” (Eur J Med Chem, 2017):
Active and inactive are the calls of the source. The rule behind the calls is not given here.

Legend:
[1] = Stability of the compound in PBS at 40 uM at pH 7.4 at 25 degC measured for 30 mins by UV-Vis spectrophotometric analysis; format: physicochemical; conditions: buffer, pH 7.4, 0.5 h
Summary of the method: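 Compound at 40 μM in PBS (pH 7.4) at 25 °C. UV-visible absorption spectra recorded every 2 min for 30 min against blanks of solution plus DMSO.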

[2] = molecular target: T1, Nuclear factor erythroid 2-related factor 2 (Homo sapiens) (UniProt Q16236); assay: (§1) Activation of Nrf2 in human HepG2 cells assessed as cytoprotection against t-BHP-induced oxidative cell death at 5 uM incubated for 24 hrs followed by compound removal with subsequent incubation with 900 uM of t-BHP for 6 hrs by MTT assay; format: cell-based
T1 sequence (whole entry): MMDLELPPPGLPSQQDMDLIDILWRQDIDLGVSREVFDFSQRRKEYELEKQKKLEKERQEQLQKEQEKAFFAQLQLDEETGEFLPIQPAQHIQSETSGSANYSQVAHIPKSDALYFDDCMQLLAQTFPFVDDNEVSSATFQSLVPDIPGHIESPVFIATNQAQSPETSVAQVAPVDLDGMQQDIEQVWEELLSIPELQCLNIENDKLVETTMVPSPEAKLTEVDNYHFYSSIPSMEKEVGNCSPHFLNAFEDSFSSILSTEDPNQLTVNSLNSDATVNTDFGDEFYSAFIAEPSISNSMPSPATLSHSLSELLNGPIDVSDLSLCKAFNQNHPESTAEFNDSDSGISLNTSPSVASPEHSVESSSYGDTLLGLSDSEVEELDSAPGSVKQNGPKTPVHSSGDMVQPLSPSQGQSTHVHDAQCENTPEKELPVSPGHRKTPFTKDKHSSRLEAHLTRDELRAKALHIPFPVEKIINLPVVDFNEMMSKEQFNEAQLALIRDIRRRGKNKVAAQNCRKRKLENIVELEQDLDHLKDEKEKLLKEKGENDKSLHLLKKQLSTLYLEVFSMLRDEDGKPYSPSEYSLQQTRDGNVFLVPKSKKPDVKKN
Summary of the method: (§2)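 HepG2 cells (5×10^3/well) seeded and grown 24 h in 1640 medium with 10% FBS at 37 °C and 5% CO2. Compound is added for 24 h, then removed, and cells are challenged with 900 μM t-BHP for 6 h at 37 °C. MTT (0.5 mg/mL) is added for 4 h, formazan dissolved in DMSO, and absorbance read at 570 nm. Where used, inhibitors are added 1 h before compound. Mean ± SD of three independent experiments.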

[3] = molecular target: T1, Nuclear factor erythroid 2-related factor 2 (Homo sapiens); assay: Activation of Nrf2 in human HepG2 cells assessed as cytoprotection against t-BHP-induced oxidative cell death incubated for 24 hrs followed by compound removal with subsequent incubation with 900 uM of t-BHP for 6 hrs by MTT assay; format: cell-based; summary of the method: as §2
HepG2 [4] = assay: Antioxidant activity against t-BHP-induced oxidative stress in human HepG2 cells assessed as inhibition of intracellular ROS accumulation incubated for 24 hrs followed by t-BHP addition for 3 hrs by DCFH-DA staining based flow cytometric analysis; format: functional, cell-based
Summary of the method: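 HepG2 cells (4×10^5/well) exposed to compound (1.25, 2.5 or 5 μM) or DMSO for 24 h, then to 900 μM t-BHP for 3 h. Cells collected, stained with 3 μM DCFH-DA for 30 min at 37 °C in the dark, washed with PBS, and analysed at once by flow cytometry (FITC channel). Values normalised to the corresponding control.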

HepG2 [5] = assay: Cytotoxicity against human HepG2 cells assessed as reduction in cell viability at 5 uM after 24 hrs by MTT assay; format: cell-based; conditions: hepg2, 24 h
Summary of the method: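 MTT viability in HepG2 cells (5×10^3/well) after 24 h exposure to compound at 5 μM. Formazan dissolved in DMSO and absorbance read at 570 nm. Mean ± SD of three independent experiments.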

[6] = molecular target: T1, Nuclear factor erythroid 2-related factor 2 (Homo sapiens); assay: Activation of Nrf2 in human HepG2 cells assessed as increase in nuclear Nrf2 expression level at 5 uM after 1 to 6 hrs by Western blot analysis; format: cell-based
Summary of the method: (§3)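 HepG2 cells (2×10^6/well) treated at the indicated concentrations and times. Whole-cell lysates, or nuclear and cytoplasmic fractions, are prepared and quantified by BCA. Samples are run at 40 μg/lane on 12% SDS-PAGE, transferred to nitrocellulose, probed with specific antibodies and HRP secondary (1/5000), and detected by ECL. Where used, LY294002 (15 μM), SP600125 (25 μM) or DTT (400 μM) is added 1 h before compound.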

[7] = molecular target: T1, Nuclear factor erythroid 2-related factor 2 (Homo sapiens); assay: Activation of Nrf2 in human HepG2 cells assessed as increase in nuclear Nrf2 expression level at 5 uM after 12 hrs by Western blot analysis; format: cell-based; summary of the method: as §3
[8] = molecular target: T1, Nuclear factor erythroid 2-related factor 2 (Homo sapiens); assay: Activation of Nrf2 in human HepG2 cells assessed as increase in GCLC expression level at 5 uM by Western blot analysis; format: cell-based; conditions: TDE = time-dependent effect; summary of the method: as §3
[9] = molecular target: T1, Nuclear factor erythroid 2-related factor 2 (Homo sapiens); assay: Activation of Nrf2 in human HepG2 cells assessed as increase in GCLC expression level after 24 hrs by Western blot analysis; format: cell-based; summary of the method: as §3
[10] = molecular target: T1, Nuclear factor erythroid 2-related factor 2 (Homo sapiens); assay: Activation of Nrf2 in human HepG2 cells assessed as increase in GCLM expression level after 24 hrs by Western blot analysis; format: cell-based; summary of the method: as §3
[11] = molecular target: T1, Nuclear factor erythroid 2-related factor 2 (Homo sapiens); assay: Activation of Nrf2 in human HepG2 cells assessed as increase in cytosolic Nrf2 expression level at 5 uM after 1 to 6 hrs by Western blot analysis; format: cell-based; summary of the method: as §3
[12] = molecular target: T1, Nuclear factor erythroid 2-related factor 2 (Homo sapiens); assay: Activation of Nrf2 in human HepG2 cells assessed as increase in cytosolic Nrf2 expression level after 3 hrs by Western blot analysis; format: cell-based; summary of the method: as §3
[13] = molecular target: T1, Nuclear factor erythroid 2-related factor 2 (Homo sapiens); assay: as §1, with “6 hrs in presence of 25 uM JNK inhibitor SP600125 for 1 hr prior to compound treatment by MTT” for “6 hrs by MTT”; format: cell-based; summary of the method: as §2
[14] = molecular target: T1, Nuclear factor erythroid 2-related factor 2 (Homo sapiens); assay: Activation of Nrf2 in human HepG2 cells assessed as increase in GCLC expression level at 5 uM in presence of 25 uM JNK inhibitor SP600125 for 1 hr prior to compound treatment by Western blot analysis; format: cell-based; summary of the method: as §3
[15] = molecular target: T1, Nuclear factor erythroid 2-related factor 2 (Homo sapiens); assay: Activation of Nrf2 in human HepG2 cells assessed as increase in GCLM expression level at 5 uM in presence of 15 uM PI3K/Akt inhibitor LY294002 for 1 hr prior to compound treatment by Western blot analysis; format: cell-based; summary of the method: as §3
[16] = molecular target: Keap1/Nrf2 (Homo sapiens) (UniProt Q16236+Q14145); assay: Inhibition of Keap1/Nrf2 interaction in human HepG2 cells assessed as decrease in Keap1 expression level after 3 hrs in presence of DTT for 1 hr prior to compound treatment by Western blot analysis; format: cell-based; summary of the method: as §3
[17] = molecular target: T1, Nuclear factor erythroid 2-related factor 2 (Homo sapiens); assay: as §1, with “6 hrs in presence of 400 uM metal ion chelator EDTA for 1 hr prior to compound treatment by MTT” for “6 hrs by MTT”; format: cell-based
[18] = molecular target: T1, Nuclear factor erythroid 2-related factor 2 (Homo sapiens); assay: Activation of Nrf2 in human HepG2 cells assessed as increase in Nrf2 expression level after 3 hrs by Western blot analysis; format: cell-based; summary of the method: as §3
[19] = molecular target: T1, Nuclear factor erythroid 2-related factor 2 (Homo sapiens); assay: Activation of Nrf2 in human HepG2 cells assessed as increase in GCLC expression level after 3 hrs by Western blot analysis; format: cell-based; summary of the method: as §3
[20] = molecular target: T1, Nuclear factor erythroid 2-related factor 2 (Homo sapiens); assay: Activation of Nrf2 in human HepG2 cells assessed as increase in GCLM expression level after 3 hrs by Western blot analysis; format: cell-based; summary of the method: as §3

Sequence of Keap1/Nrf2 (Homo sapiens) (Q14145 whole entry, looked up, one chain of several): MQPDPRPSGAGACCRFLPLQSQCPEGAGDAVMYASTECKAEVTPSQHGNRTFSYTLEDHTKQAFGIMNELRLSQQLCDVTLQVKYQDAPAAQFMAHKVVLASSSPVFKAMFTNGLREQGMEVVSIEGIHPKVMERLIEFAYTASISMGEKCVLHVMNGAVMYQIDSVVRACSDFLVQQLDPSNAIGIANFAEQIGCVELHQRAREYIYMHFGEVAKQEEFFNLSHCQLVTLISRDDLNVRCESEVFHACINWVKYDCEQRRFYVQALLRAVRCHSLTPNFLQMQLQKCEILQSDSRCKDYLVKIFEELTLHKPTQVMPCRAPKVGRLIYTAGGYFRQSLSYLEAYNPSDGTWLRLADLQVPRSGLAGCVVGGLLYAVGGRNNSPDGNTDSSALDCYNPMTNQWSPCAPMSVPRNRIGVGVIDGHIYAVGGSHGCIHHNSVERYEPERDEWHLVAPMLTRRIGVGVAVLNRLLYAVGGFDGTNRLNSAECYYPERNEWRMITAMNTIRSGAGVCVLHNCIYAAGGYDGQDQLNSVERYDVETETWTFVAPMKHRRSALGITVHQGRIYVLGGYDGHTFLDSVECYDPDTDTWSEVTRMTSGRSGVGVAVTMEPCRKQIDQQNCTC

In the case of `CC(C)(C(=O)/C=C/c1ccc(O)c(O)c1)C(=O)/C=C/c1ccc(O)c(O)c1`, the Stability [1] is reported as “Stable”, the Activity [2] is reported as “Active” and the Activity [3] is reported as “Dose-dependent effect”. The inhibition (HepG2 [4]) was “Dose-dependent effect”, the Activity (HepG2 [5]) was “Non-Toxic” and the Activity [6] was “Active”. The Activity [7] was “inactive”, the Activity [8] was “Tde” and the Activity [9] was “Dose-dependent effect”. For the same compound, the Activity [10] was “Dose-dependent effect”, the Activity [11] was “Active” and the Activity [12] was “Dose-dependent effect”. The Activity [13] was “inactive”, the Activity [14] was “inactive” and the Activity [15] was “inactive”. The inhibition [16] was “inactive”, the Activity [17] was “inactive” and the Activity [18] was “Active”. The Activity [19] was “Active” and the Activity [20] was “Active”.
